Results: ChEMBL document CHEMBL3616444, “Design, synthesis and pharmacological evaluation of pyrimidobenzothiazole-3-carboxylate derivatives as selective L-type calcium channel blockers” (Bioorg Med Chem, 2015)

Columns and labels:
Rattus norvegicus [1] = experiment: Antihypertensive activity in Norwegian albino rat model of DOCA-salt-induced hypertension assessed as inhibition of systolic blood pressure at 10 mg/kg, po after 9 hrs by non-invasive tail cuff method relative to control; type: functional
Procedure, shortened: (§1)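 DOCA-salt hypertensive rats; systolic pressure by tail cuff after 10 mg/kg, recorded hourly from 0 to 10 h; percent inhibition computed. Data as mean ± SEM, repeated-measures ANOVA.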

Rattus norvegicus [2] = experiment: Antihypertensive activity in Norwegian albino rat model of DOCA-salt-induced hypertension assessed as inhibition of systolic blood pressure at 10 mg/kg, po after 1 hr by non-invasive tail cuff method relative to control; type: functional; procedure, shortened: as §1
Rattus norvegicus [3] = experiment: Antihypertensive activity in Norwegian albino rat assessed as inhibition of systolic blood pressure at 10 mg/kg, po after 0.3 hrs by invasive carotid artery cannulation method relative to control; type: functional
Rattus norvegicus [4] = experiment: Antihypertensive activity in Norwegian albino rat model of DOCA-salt-induced hypertension assessed as inhibition of systolic blood pressure at 10 mg/kg, po after 3 hrs by non-invasive tail cuff method relative to control; type: functional; procedure, shortened: as §1
[5] = Cmax in Sprague-Dawley rat at 20 mg/kg, po by HPLC method; type: ADME, organism-based; set-up: dose 20 mg/kg, route oral; details: in vivo
[6] = Oral bioavailability in Sprague-Dawley rat at 20 mg/kg by HPLC method; type: ADME, organism-based; details: in vivo
[7] = Retention time of the compound by HPLC method; type: physicochemical
Procedure, shortened: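 HPLC run with 20 µl injection, 1.0 ml/min flow, 25 °C, detection at 343 nm or 258 nm depending on compound.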

Rattus norvegicus [8] = experiment: Antihypertensive activity in Norwegian albino rat assessed as inhibition of systolic blood pressure at 10 mg/kg, po after 3 hrs by invasive carotid artery cannulation method relative to control; type: functional
Rattus norvegicus [9] = experiment: Antihypertensive activity in Norwegian albino rat model of DOCA-salt-induced hypertension assessed as inhibition of systolic blood pressure at 10 mg/kg, po after 10 hrs by non-invasive tail cuff method relative to control; type: functional; procedure, shortened: as §1
[10] = Tmax in Sprague-Dawley rat at 20 mg/kg, po by HPLC method; type: ADME, organism-based; details: in vivo
Rattus norvegicus [11] = experiment: Antihypertensive activity in Norwegian albino rat assessed as inhibition of systolic blood pressure at 10 mg/kg, po after 4 hrs by invasive carotid artery cannulation method relative to control; type: functional
[12] = Retardation factor of the compound by HPTLC method; type: physicochemical
Procedure, shortened: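 Pre-coated silica gel 60 F254 plates (200 µm layer); 5 µl sample applied as 5 mm bands; toluene/acetonitrile (9:1) mobile phase, ascending development to 90 mm in a chamber pre-saturated 15 min.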

Rattus norvegicus [13] = experiment: Antihypertensive activity in Norwegian albino rat assessed as inhibition of systolic blood pressure at 10 mg/kg, po after 1 hr by invasive carotid artery cannulation method relative to control; type: functional
[14] = AUC (0 to infinity) in Sprague-Dawley rat at 10 mg/kg, iv by HPLC method; type: ADME, organism-based; set-up: dose 10 mg/kg, route intravenous, time infinity; details: in vivo
Rattus norvegicus [15] = experiment: Antihypertensive activity in Norwegian albino rat model of DOCA-salt-induced hypertension assessed as inhibition of systolic blood pressure at 10 mg/kg, po after 4 hrs by non-invasive tail cuff method relative to control; type: functional; procedure, shortened: as §1
Rattus norvegicus [16] = experiment: Antihypertensive activity in Norwegian albino rat model of DOCA-salt-induced hypertension assessed as inhibition of systolic blood pressure at 10 mg/kg, po after 6 hrs by non-invasive tail cuff method relative to control; type: functional; procedure, shortened: as §1
Rattus norvegicus [17] = experiment: Antihypertensive activity in Norwegian albino rat model of DOCA-salt-induced hypertension assessed as inhibition of systolic blood pressure at 10 mg/kg, po after 8 hrs by non-invasive tail cuff method relative to control; type: functional; procedure, shortened: as §1
[18] = AUC (0 to infinity) in Sprague-Dawley rat at 20 mg/kg, po by HPLC method; type: ADME, organism-based; set-up: dose 20 mg/kg, route oral, time infinity; details: in vivo
Rattus norvegicus [19] = experiment: Antihypertensive activity in Norwegian albino rat assessed as inhibition of systolic blood pressure at 10 mg/kg, po after 2 hrs by invasive carotid artery cannulation method relative to control; type: functional
Rattus norvegicus [20] = experiment: Antihypertensive activity in Norwegian albino rat assessed as inhibition of systolic blood pressure at 10 mg/kg, po after 0.15 hrs by invasive carotid artery cannulation method relative to control; type: functional
[21] = Cmax in Sprague-Dawley rat at 10 mg/kg, iv by HPLC method; type: ADME, organism-based; set-up: dose 10 mg/kg, route intravenous; details: in vivo
Rattus norvegicus [22] = experiment: Antihypertensive activity in Norwegian albino rat model of DOCA-salt-induced hypertension assessed as inhibition of systolic blood pressure at 10 mg/kg, po after 5 hrs by non-invasive tail cuff method relative to control; type: functional; procedure, shortened: as §1
[23] = Inhibition of porcine kidney ACE assessed as reduction in hippuryl-histidyl-leucine hydrolysis to hippuric acid release incubated for 30 mins high-throughput colorimetric method; set-up: species or system Sus scrofa
Procedure, shortened: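 Porcine kidney ACE in 1 M sodium borate buffer pH 8.2 with 0.3 M NaCl and 5 mM HHL substrate (stock); 37 °C for 30 min, stopped with 1 M HCl. Released hippuric acid complexed with pyridine and benzene sulfonyl chloride, cooled on ice, yellow colour read at 410 nm; IC50 from log plots, at least five determinations per concentration.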

Rattus norvegicus [24] = experiment: Antihypertensive activity in Norwegian albino rat model of DOCA-salt-induced hypertension assessed as inhibition of systolic blood pressure at 10 mg/kg, po after 7 hrs by non-invasive tail cuff method relative to control; type: functional; procedure, shortened: as §1
Rattus norvegicus [25] = experiment: Gastrointestinal toxicity in Norwegian rat assessed as ulcerative index at 50 mg/kg, po after 17 hrs; type: organism-based; details: in vivo
Rattus norvegicus [26] = experiment: Antihypertensive activity in Norwegian albino rat model of DOCA-salt-induced hypertension assessed as inhibition of systolic blood pressure at 10 mg/kg, po after 2 hrs by non-invasive tail cuff method relative to control; type: functional; procedure, shortened: as §1
[27] = Elimination half life in Sprague-Dawley rat at 10 mg/kg, iv by HPLC method; type: ADME, organism-based; details: in vivo, read-out: beta t1/2 (converted)
[28] = Elimination half life in Sprague-Dawley rat at 20 mg/kg, po by HPLC method; type: ADME, organism-based; details: in vivo, read-out: beta t1/2 (converted)
[29] = target: Myosin light chain kinase, smooth muscle (Homo sapiens, UniProt Q15746); experiment: Inhibition of MLCK (unknown origin) incubated for 15 mins using [gamma-32P]-ATP by scintillation counting method
Sequence of Myosin light chain kinase, smooth muscle (Q15746 whole entry): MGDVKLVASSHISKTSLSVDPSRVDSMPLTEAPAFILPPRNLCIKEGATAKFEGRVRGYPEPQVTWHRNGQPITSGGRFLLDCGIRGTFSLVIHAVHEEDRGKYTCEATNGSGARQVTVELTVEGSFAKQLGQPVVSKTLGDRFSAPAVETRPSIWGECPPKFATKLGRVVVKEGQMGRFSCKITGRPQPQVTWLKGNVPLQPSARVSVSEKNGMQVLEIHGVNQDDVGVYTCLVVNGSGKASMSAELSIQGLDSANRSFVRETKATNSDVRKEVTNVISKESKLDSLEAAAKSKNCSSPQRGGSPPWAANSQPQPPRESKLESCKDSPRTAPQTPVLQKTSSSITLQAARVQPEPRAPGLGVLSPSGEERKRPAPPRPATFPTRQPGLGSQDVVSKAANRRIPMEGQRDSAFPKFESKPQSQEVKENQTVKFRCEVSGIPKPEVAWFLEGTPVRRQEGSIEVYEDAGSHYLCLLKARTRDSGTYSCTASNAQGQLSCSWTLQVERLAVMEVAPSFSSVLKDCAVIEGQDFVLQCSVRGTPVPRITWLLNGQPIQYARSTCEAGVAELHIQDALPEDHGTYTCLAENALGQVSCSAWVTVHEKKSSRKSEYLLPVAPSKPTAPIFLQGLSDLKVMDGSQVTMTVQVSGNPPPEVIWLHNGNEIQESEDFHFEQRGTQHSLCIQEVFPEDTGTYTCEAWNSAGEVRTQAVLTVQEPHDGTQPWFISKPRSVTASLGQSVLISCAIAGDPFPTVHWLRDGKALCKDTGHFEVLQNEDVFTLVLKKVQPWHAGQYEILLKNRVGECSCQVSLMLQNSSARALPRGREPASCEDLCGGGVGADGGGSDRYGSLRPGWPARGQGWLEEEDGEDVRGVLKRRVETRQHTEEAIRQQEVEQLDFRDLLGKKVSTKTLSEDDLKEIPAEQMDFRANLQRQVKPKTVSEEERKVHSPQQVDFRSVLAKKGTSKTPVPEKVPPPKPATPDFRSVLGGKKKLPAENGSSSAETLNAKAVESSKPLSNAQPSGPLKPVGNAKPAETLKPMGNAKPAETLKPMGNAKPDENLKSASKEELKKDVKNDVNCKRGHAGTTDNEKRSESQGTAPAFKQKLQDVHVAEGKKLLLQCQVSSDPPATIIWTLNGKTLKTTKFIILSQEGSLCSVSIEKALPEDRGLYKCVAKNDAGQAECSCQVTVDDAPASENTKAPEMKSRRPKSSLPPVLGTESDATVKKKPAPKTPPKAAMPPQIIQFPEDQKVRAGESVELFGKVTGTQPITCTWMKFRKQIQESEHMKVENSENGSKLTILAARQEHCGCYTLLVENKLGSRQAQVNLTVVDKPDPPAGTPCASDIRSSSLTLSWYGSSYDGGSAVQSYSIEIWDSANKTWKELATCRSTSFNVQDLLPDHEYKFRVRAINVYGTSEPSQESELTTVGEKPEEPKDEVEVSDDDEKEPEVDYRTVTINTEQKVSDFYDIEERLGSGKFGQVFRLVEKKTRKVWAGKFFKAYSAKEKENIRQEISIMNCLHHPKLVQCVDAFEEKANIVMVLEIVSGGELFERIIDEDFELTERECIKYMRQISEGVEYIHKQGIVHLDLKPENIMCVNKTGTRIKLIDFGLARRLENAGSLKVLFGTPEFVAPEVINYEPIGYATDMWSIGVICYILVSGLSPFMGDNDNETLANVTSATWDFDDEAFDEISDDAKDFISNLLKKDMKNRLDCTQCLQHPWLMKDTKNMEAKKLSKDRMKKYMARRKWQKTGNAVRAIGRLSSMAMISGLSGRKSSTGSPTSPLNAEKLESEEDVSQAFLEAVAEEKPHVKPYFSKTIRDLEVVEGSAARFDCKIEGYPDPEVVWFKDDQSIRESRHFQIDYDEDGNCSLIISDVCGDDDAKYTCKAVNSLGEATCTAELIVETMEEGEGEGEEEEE
Procedure, shortened: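 Active MLCK thawed on ice with kinase assay and dilution buffers and substrate; reaction with γ-32P-ATP incubated 15 min at 30 °C in a water bath, spotted on phosphocellulose P81 paper, washed three times ~10 min in 1% phosphoric acid. Radioactivity by scintillation counting, blank-corrected cpm converted to specific activity (nmol/min/mg); IC50 from log plots, at least five determinations per concentration.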

physchem = details: buffer, pH 7.4

Question: Which inhibition in vivo at 10 mg/kg (Rattus norvegicus [1]) does the source give for CCOC(=O)C1=C(C)N=C2Sc3ccccc3N2C1c1cccc([N+](=O)[O-])c1 (stereo unspecified) here?
Answer: 47.1%

Question: And the inhibition in vivo at 10 mg/kg (Rattus norvegicus [2])?
Answer: 4.89%

Question: And the inhibition in vivo at 10 mg/kg (Rattus norvegicus [3])?
Answer: 20%

Question: What about the inhibition in vivo at 10 mg/kg (Rattus norvegicus [4]) of the same compound?
Answer: 14.2%

Question: What about the Cmax [5] of the same compound?
Answer: 400 ng/mL

Question: And the bioavailability [6]?
Answer: 56.8%

Question: And the Retention_time [7]?
Answer: 3.045 min

Question: And the inhibition in vivo at 10 mg/kg (Rattus norvegicus [8])?
Answer: 42.2%

Question: And the inhibition in vivo at 10 mg/kg (Rattus norvegicus [9])?
Answer: 51.1%

Question: And the Tmax [10]?
Answer: 0.5 h

Question: What about the inhibition in vivo at 10 mg/kg (Rattus norvegicus [11]) of the same compound?
Answer: 52.4%

Question: What about the Rf [12] of the same compound?
Answer: 4.2

Question: And the inhibition in vivo at 10 mg/kg (Rattus norvegicus [13])?
Answer: 21.8%

Question: And the AUC(0-inf) [14]?
Answer: 1480 ng·h/mL

Question: And the inhibition in vivo at 10 mg/kg (Rattus norvegicus [15])?
Answer: 19.1%

Question: And the inhibition in vivo at 10 mg/kg (Rattus norvegicus [16])?
Answer: 27.6%

Question: And the inhibition in vivo at 10 mg/kg (Rattus norvegicus [17])?
Answer: 41.8%

Question: What about the AUC(0-inf) [18] of the same compound?
Answer: 840 ng·h/mL

Question: And the inhibition in vivo at 10 mg/kg (Rattus norvegicus [19])?
Answer: 28.9%

Question: And the inhibition in vivo at 10 mg/kg (Rattus norvegicus [20])?
Answer: 4%

Question: And the Cmax [21]?
Answer: 1630 ng/mL

Question: What about the inhibition in vivo at 10 mg/kg (Rattus norvegicus [22]) of the same compound?
Answer: 23.1%

Question: What about the IC50 [23] of the same compound?
Answer: > 100 µM

Question: What about the inhibition in vivo at 10 mg/kg (Rattus norvegicus [24]) of the same compound?
Answer: 37.8%

Question: What about the UI (Rattus norvegicus [25]) of the same compound?
Answer: 0.2

Question: What about the inhibition in vivo at 10 mg/kg (Rattus norvegicus [26]) of the same compound?
Answer: 10.2%

Question: What about the half-life [27] of the same compound?
Answer: 2.5 h

Question: What about the half-life [28] of the same compound?
Answer: 5.4 h

Question: And the IC50 ([29]; read-out: IC50)?
Answer: 2.1 µM

Question: And the IC50 ([29]; read-out: pIC50 (converted))?
Answer: 47600 µM

Question: What about the logD (physchem) of the same compound?
Answer: 4.57
